In assay [1] the test system is Rattus norvegicus. Nature of the assay: Hypotensive activity in anesthetized rats, dose that produced a 30% fall in mean blood pressure after 30 minutes. In kind it is functional. Summed up: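 Normotensive rats under urethane anaesthesia, arterial pressure recorded, femoral vein cannulated. Dosing iv in rising doses (0.01, 0.1, 1, 10 μmol/kg) at 30-min intervals, 1 mL/kg over 2 min; solvent controls; colonic temperature 38.0 ± 0.3 °C. Fall in pressure read 30 min after injection. ED30 is the dose (μmol/kg) giving a 30% fall in mean blood pressure.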

Assay [2] concerns Rattus norvegicus. Description: Hypotensive activity in anesthetized rats, dose that produced a 30% fall in mean blood pressure. In kind it is functional. An outline of the steps:
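Normotensive rats under urethane anaesthesia, arterial pressure recorded, femoral vein cannulated. Dosing iv in rising doses (0.01, 0.1, 1, 10 μmol/kg) at 30-min intervals, 1 mL/kg over 2 min; solvent-treated controls. Colonic temperature held at 38.0 ± 0.3 °C. Effect read at its maximum, 1–5 min after injection. ED30 is the dose (μmol/kg) giving a 30% fall in mean blood pressure.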

Assay [3] has as its system Rattus norvegicus. Nature of the assay: Antihypertensive activity as fall in systolic blood pressure after 3 hr of 10 uM/kg po dosing in Spontaneously hypertensive rats. In kind it is functional, Artery. An outline of the steps:
(§1)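 Conscious spontaneously hypertensive rats dosed by gavage, about 1 mL/rat. Systolic pressure recorded by tail-cuff after warming the rats 30 min at 36 °C. Fall in systolic BP (mmHg) read versus control values; listed values are significant decreases (p ≤ 0.05), otherwise marked NS. Baseline systolic pressure 175–190 mmHg across experiments.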

The subject of assay [4] is Rattus norvegicus. Nature of the assay: Antihypertensive activity as fall in systolic blood pressure after 5 h of 1 umol/kg po dosing in Spontaneously hypertensive rats;NS means nonsignificant change in blood pressure. Conditions: Artery. The assay is classed as functional, organism-based. An outline of the steps: as §1
Assay [5] relates to Rattus norvegicus. Description: Antihypertensive activity as fall in systolic blood pressure after 5 hr of 10 uM/kg po dosing in Spontaneously hypertensive rats. The assay is classed as functional, Artery. An outline of the steps: as §1
In assay [6] the test system is Rattus norvegicus. Nature of the assay: Antihypertensive activity as fall in systolic blood pressure after 1 hr of 10 uM/kg po dosing in Spontaneously hypertensive rats;NS means nonsignificant change in blood pressure. In kind it is functional, organism-based. Particulars: Artery. An outline of the steps:
as §1

The subject of assay [7] is Rattus norvegicus. Description: Antihypertensive activity as fall in systolic blood pressure after 3 hr of 1 umol/kg po dosing in Spontaneously hypertensive rats. In kind it is functional, Artery. Summed up:
as §1

Assay [8] relates to Rattus norvegicus. Nature of the assay: Antihypertensive activity as fall in systolic blood pressure after 1 h of 1 umol/kg po dosing in Spontaneously hypertensive rats. In kind it is functional, Artery. An outline of the steps: as §1
In assay [9] the test system is Rattus norvegicus. Description: Antihypertensive activity as fall in systolic blood pressure after 5 hr of 3 umol/kg po dosing in Spontaneously hypertensive rats. In kind it is functional, Artery. Summed up:
as §1

The test system of assay [10] is Rattus norvegicus. Description: Antihypertensive activity as fall in systolic blood pressure after 1 h of 3 umol/kg po dosing in Spontaneously hypertensive rats. The assay is classed as functional, Artery. An outline of the steps: as §1
The subject of assay [11] is Rattus norvegicus. Nature of the assay: Antihypertensive activity as fall in systolic blood pressure after 3 h of 3 umol/kg po dosing in Spontaneously hypertensive rats. In kind it is functional, Artery. An outline of the steps: as §1
Assay [12] has as its system Rattus norvegicus. Nature of the assay: Antihypertensive activity as fall in systolic blood pressure after 5 h of 0.3 umol/kg po dosing in Spontaneously hypertensive rats. In kind it is functional, Artery. An outline of the steps:
as §1

Assay [13] relates to Rattus norvegicus. Description: Antihypertensive activity as fall in systolic blood pressure after 3 h of 0.3 umol/kg po dosing in Spontaneously hypertensive rats. The assay is classed as functional, Artery. Summed up: as §1
In assay [14] the test system is Rattus norvegicus. Description: Antihypertensive activity as fall in systolic blood pressure after 1 h of 0.3 umol/kg po dosing in Spontaneously hypertensive rats;NS means nonsignificant change in blood pressure. In kind it is functional, organism-based. Conditions: Artery. Summed up:
as §1

Assay [15] relates to Rattus norvegicus. Nature of the assay: Antihypertensive activity as fall in systolic blood pressure after 5 hr of 1 umol/kg po dosing in Spontaneously hypertensive rats. In kind it is functional, Artery. Summed up:
as §1

In assay [16] the test system is Rattus norvegicus. Description: Antihypertensive activity as fall in systolic blood pressure after 1 hr of 10 uM/kg po dosing in Spontaneously hypertensive rats. The assay is classed as functional, Artery. An outline of the steps:
as §1

As to `COc1cc2nc(N3CCCC(C(=O)N4CCCC4)C3)nc(N)c2cc1OC.Cl` (stereo in doubt; 6i), the ED30 in the assay with Rattus norvegicus [1] was 30 µM/kg; in the assay on Rattus norvegicus [2], 12 µM/kg.
For `CCCCC(O)C1CCN(c2nc(N)c3cc(OC)c(OC)cc3n2)CC1.Cl` (stereo unspecified), in that order: 0.7 µM/kg and 0.1 µM/kg.
As for `COc1cc2nc(N3CCC(C(=O)C4CCCCC4)CC3)nc(N)c2cc1OC.Cl`, the “Decrease in SBP” value in the assay with Rattus norvegicus [3] is 54 mmHg; in the assay with Rattus norvegicus [4], “Not significant”; with Rattus norvegicus [5] it was 51 mmHg; in the assay with Rattus norvegicus [6], “Not significant”; with Rattus norvegicus [7] it was 20 mmHg; in the assay on Rattus norvegicus [8], 15 mmHg. In addition, the ED30 with Rattus norvegicus [1] worked out at 0.1 µM/kg; in the assay with Rattus norvegicus [2] it was 0.07 µM/kg.
Regarding `COc1cc2nc(N3CCC(C(=O)C4CCCC4)CC3)nc(N)c2cc1OC.Cl`, the “Decrease in SBP” value was determined as 35 mmHg in the assay on Rattus norvegicus [9]; 34 mmHg with Rattus norvegicus [10]; 54 mmHg in the assay with Rattus norvegicus [3]; 34 mmHg in the assay with Rattus norvegicus [11]; 11 mmHg in the assay with Rattus norvegicus [12]; 50 mmHg in the assay with Rattus norvegicus [5]. The “Decrease in SBP” value with Rattus norvegicus [13] is 11 mmHg; in the assay with Rattus norvegicus [7] it was 20 mmHg; in the assay on Rattus norvegicus [14], “Not significant”; in the assay with Rattus norvegicus [8], 18 mmHg; in the assay with Rattus norvegicus [15], 21 mmHg; in the assay on Rattus norvegicus [16], 45 mmHg. Also, the ED30 in the assay on Rattus norvegicus [1] is 0.09 µM/kg; in the assay on Rattus norvegicus [2], 0.06 µM/kg.
`COc1cc2nc(N3CCC(C(O)C4CCCC4)CC3)nc(N)c2cc1OC.Cl` (stereo unspecified): the ED30 in the assay with Rattus norvegicus [1] was 0.7 µM/kg; in the assay with Rattus norvegicus [2] it was 0.1 µM/kg.
As to `CCOC(=O)C1CCN(c2nc(N)c3cc(OC)c(OC)cc3n2)CC1.Cl`, the ED30 with Rattus norvegicus [1] came to 30 µM/kg; in the assay with Rattus norvegicus [2], 0.3 µM/kg.
Turning to `COc1cc2nc(N3CCC(C(O)C4CCCCC4)CC3)nc(N)c2cc1OC.Cl` (stereo unspecified), the “Decrease in SBP” value was 30 mmHg in the assay on Rattus norvegicus [3]; 38 mmHg in the assay on Rattus norvegicus [5]; 17 mmHg with Rattus norvegicus [7]; 12 mmHg in the assay with Rattus norvegicus [8]; 19 mmHg in the assay with Rattus norvegicus [15]; 25 mmHg with Rattus norvegicus [16]. Moreover, the values for the ED30 in the assay with Rattus norvegicus [1] and in the assay with Rattus norvegicus [2] were 0.1 µM/kg and 0.06 µM/kg, respectively.
For `COc1cc2nc(N3CCC(C(=O)N4C(C)CCC4C)CC3)nc(N)c2cc1OC.Cl` (stereo unspecified), the ED30 in the assay with Rattus norvegicus [1] was found to be 0.2 µM/kg; with Rattus norvegicus [2], 0.08 µM/kg.
Regarding `COc1cc2nc(N3CCC(Cc4ccccc4)CC3)nc(N)c2cc1OC.Cl`, the ED30 is 0.07 µM/kg in the assay on Rattus norvegicus [1] and 0.06 µM/kg in the assay with Rattus norvegicus [2].
For `COc1cc2nc(N3CCC(C(C)O)CC3)nc(N)c2cc1OC.Cl` (stereo unspecified), in that order: 0.7 µM/kg and 0.5 µM/kg.
For `COc1cc2nc(N3CCC(C(=O)c4cccs4)CC3)nc(N)c2cc1OC.Cl`, in that order: 6 µM/kg and 0.2 µM/kg.
For `COc1cc2nc(N3CCC(C(=O)N4CCCC4)CC3)nc(N)c2cc1OC.Cl`, in that order: 0.4 µM/kg and 0.2 µM/kg.
In the case of `COc1cc2nc(N3CCC(C)CC3)nc(N)c2cc1OC.Cl`, in the assay with Rattus norvegicus [2], the ED30 is 0.08 µM/kg.
As to `COc1cc2nc(N3CCC(C(=O)N4CCCCC4C)CC3)nc(N)c2cc1OC.Cl` (stereo unspecified), the ED30 with Rattus norvegicus [1] stood at 0.9 µM/kg; with Rattus norvegicus [2], 0.1 µM/kg.

These data come from ChEMBL document CHEMBL1122368, “Synthesis and antihypertensive activity of some new quinazoline derivatives” (1983).
